Data set [1] in a line: Antioxidant activity assessed as hydroxyl radical scavenging activity by chemiluminescence assay. It is filed as functional. In short, it runs like this:
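•OH generated from EDTA, FeSO4 and 3% H2O2 with indoxyl-b-glucuronide as the CL probe. Ultra-weak photon emission read on a high-sensitivity chemiluminescence analyzer. IC50 is the concentration inhibiting 50% of generated •OH. Trolox as positive control; triplicate.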

A short description of data set [2]: Antioxidant activity assessed as superoxide radical scavenging activity by chemiluminescence assay. The format is functional. In short, it runs like this:
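O2•− generated by methylglyoxal plus arginine in PBS pH 7.4, with lucigenin as the CL probe. Ultra-weak photons counted by chemiluminescence analyzer. Trolox positive control; triplicate.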

The test system of data set [3] is RAW264.7. The data set can be described thus: Antiinflammatory activity in mouse RAW264.7 cells assessed as inhibition of LPS-induced NO production by Griess reagent method. The format is functional, cell-based. Summed up:
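RAW 264.7 cells (1 × 10^5/well) in DMEM with 10% FBS, 5% CO2, 37 °C, pre-incubated overnight. Then 24 h with vehicle or compound (0.31–20.0 µg/mL; DMSO final 0.2% v/v) plus 1 µg/mL E. coli 0127:B8 LPS. Nitrite in supernatant mixed 1:1 with Griess reagent, 5 min, OD 540 nm. IC50 derived; triplicate, mean ± SE.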
For orientation: Nitrite, measured by Griess reagent, commonly stands in for NO production.

A short description of data set [4]: Cytotoxicity against mouse RAW264.7 cells assessed as viable cells after 24 hrs by MTS assay in presence of LPS. The settings on record: read-out: Activity. It is filed as cell-based. On the set-up: concentration or dose not given beside the values. Summed up:
(§1)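 RAW 264.7 cells treated 24 h with compound (0.31–20.0 µg/mL, DMSO 0.2% v/v final), without LPS or with 1 µg/mL LPS. MTS solution (16.7% in RPMI 1640) added for 10 min; absorbance read at 490 nm.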
(In general: Tetrazolium assays rely on reduction of a dye to a coloured formazan, in cell work by metabolically active cells.)

Data set [5] is described as follows: Cytotoxicity against mouse RAW264.7 cells assessed as viable cells after 24 hrs by MTS assay. On the set-up: concentration or dose not given beside the values. It is filed as cell-based. The settings on record: read-out: Activity. In short, it runs like this:
as §1

The nature of data set [6]: Antiplatelet aggregatory activity in […] assessed as inhibition of collagen-induced platelet aggregation by aggregometry. The settings on record: Homo sapiens, Plasma. The format is functional.
Data set [7] deals with RAW264.7. The data set can be described thus: Ratio of IC50 for quercetin to IC50 for drug against LPS-induced NO release in mouse RAW264.7 cells by Griess reagent method. It is filed as functional.

One may read the IC50 as the concentration needed to halve the response being measured. Consider `COc1cc([C@@H](O)[C@H](COC(=O)c2ccc(O)cc2)Oc2c(OC)cc(/C=C/COC(=O)c3ccc(O)cc3)cc2OC)cc(OC)c1O` (relative stereo), for which the 50% inhibitory concentration (IC50) in data set [1] was 12.4 µM; in data set [2], more than 200 µM; in data set [3], 11.8 µM; in data set [6], 26.9 µM. Also, the viability at 24 h in data set [4] and in data set [5] was more than 85% each time.
Take `COc1cc([C@H](O)[C@H](COC(=O)c2ccc(O)cc2)Oc2c(OC)cc(/C=C/COC(=O)c3ccc(O)cc3)cc2OC)ccc1O` (relative stereo): the IC50 was 20.4 µM in data set [1], more than 200 µM in data set [2], 52.4 µM in data set [3] and 55.2 µM in data set [6]. Also, the viability at 24 h in data set [4] and in data set [5] was more than 85% each time.
As to `CCO[C@@H](c1ccc(O)c(OC)c1)[C@@H](COC(=O)c1ccc(O)cc1)Oc1c(OC)cc([C@@H]2CC(=O)c3c(O)cc(O)cc3O2)cc1OC` [QUIQUELIGNAN B], the IC50 in data set [1] was 19.9 µM; in data set [2], more than 200 µM; in data set [3], 36 µM; in data set [6] it was 43.3 µM. Also, the viability at 24 h in data set [4] and in data set [5] was more than 85% throughout.
With `O=c1c(O)c(-c2ccc(O)c(O)c2)oc2cc(O)cc(O)c12` [QUERCETIN], the IC50 in data set [3] is 54.3 µM.
In the case of `COc1cc(/C=C/COC(=O)c2ccc(O)cc2)ccc1O[C@@H](COC(=O)c1ccc(O)cc1)[C@@H](O)c1cc(OC)c(O)c(OC)c1` (relative stereo), the IC50 in data set [1] was 19 µM; in data set [2] it was more than 200 µM; in data set [3], 101 µM; in data set [6], more than 100 µM. In addition, the viability at 24 h in data set [4] and in data set [5] was more than 85% throughout.
Consider `COc1cc(C(=O)C(COC(=O)c2ccc(O)cc2)Oc2c(OC)cc(/C=C/COC(=O)c3ccc(O)cc3)cc2OC)cc(OC)c1O` (stereo unspecified), for which the IC50 was 27.5 µM in data set [1], more than 200 µM in data set [2], 20 µM in data set [3] and 67.5 µM in data set [6]. Besides, the viability at 24 h in data set [4] and in data set [5] was more than 85% in each case. Moreover, the “Ratio IC50” value in data set [7] is listed as 2.7.
Take `Cc1c(C)c2c(c(C)c1O)CCC(C)(C(=O)O)O2` (stereo unspecified) [TROLOX]: the IC50 came out at 4.4 µM in data set [1] and 32.8 µM in data set [2].
With `CCO[C@H](c1ccc(O)c(OC)c1)[C@@H](CO)Oc1c(OC)cc(-c2cc(=O)c3c(O)cc(O)cc3o2)cc1OC` [QUIQUELIGNAN C], the IC50 in data set [1] is 15.3 µM; in data set [2], more than 200 µM; in data set [3], 63.4 µM; in data set [6], 49.4 µM. Besides, the viability at 24 h in data set [4] and in data set [5] was more than 85% in each case.
For the compound `CCO[C@@H](c1ccc(O)c(OC)c1)[C@H](CO)Oc1c(OC)cc([C@@H]2CC(=O)c3c(O)cc(O)cc3O2)cc1OC` [QUIQUELIGNAN A], the results for the IC50 in data set [1], in data set [2] and in data set [6] were 27.4 µM, more than 200 µM and more than 100 µM, respectively.
On to `CC(=O)Oc1ccccc1C(=O)O` [ASPIRIN], for which, in data set [6], the IC50 came to 75.4 µM.
As for `COc1cc(C(=O)C(COC(=O)c2ccc(O)cc2)Oc2c(OC)cc([C@@H](O)[C@H](O)COC(=O)c3ccc(O)cc3)cc2OC)cc(OC)c1O` (relative stereo), the IC50 in data set [1] amounted to 6.2 µM; in data set [2] it was 53.8 µM.
